ADAM10 inh – ADAM10 inhibition, QFRET primary screen; 0.62% of 370,000 active; recombinant ADAM10, EDANS/DABCYL FRET peptide cleavage, 3 h; AID 720582; O14672; inhibition, % at 7 µM;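 active = inhibition above a per-campaign cutoff equal to the mean of compounds falling between control-based bounds plus 3 SD, cut at about 20% in these data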
FAS TE block – inhibitors of human fatty acid synthase thioesterase domain | recombinant FAS-TE, OMFH fluorogenic substrate, fluorescence endpoint | inhibition, % at 15 µM | 0.67% of 360,000 active | AID 602261;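 active = compounds whose normalised, plate-corrected inhibition of enzyme fluorescence in the single-dose primary screen is 50% or more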
ADAM17 inh – ADAM17 inhibition, QFRET primary screen | P78536 | recombinant ADAM17, EDANS/DABCYL FRET peptide cleavage | inhibition, % at 6.95 µM | 0.83% of 370,000 active | AID 720648;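 active = inhibition above the mean of compounds lying between control limits plus 3 SD, set per campaign, cut at about 8.5% in these data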
SENP1 inh – SENP1 (human) catalytic domain inhibition | AID 624204 | 0.21% of 360,000 active | Q9P0U3 | recombinant SENP1 catalytic domain, CyPet-SUMO1-YPet FRET cleavage | inhibition, % at 10 µM;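 active = inhibition at least 30% at 10 µM, raw YFP signal under a set limit, fluorescence ratio 0.5 to 1.5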
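Controls: no-enzyme wells low, DMSO-plus-enzyme wells high control. Test system: human recombinant His6-tagged SENP1 catalytic domain enzyme. Reagent: SFCypet-SUMO1-SFYpet FRET protein substrate, 25 nM final. Doses: one dose per compound, 10 µM, 0.5% DMSO. Detection: FRET, CFP and YFP emission. Timing: 50 min reaction at room temperature.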
SENP1 conf – SENP1 (human) inhibition, single concentration confirmation; shares compounds with SENP1 inh; recombinant SENP1, CyPet-SUMO1-YPet FRET cleavage; inhibition, % at 10 µM; 34% of 520 active; in the data active = inhibition mostly above about 35%, no sharp cut-off; inactive = mostly below about 32%
SENP1 kinetic – SENP1 (human) inhibition, kinetic confirmation | 26% of 520 active | inhibition, % at 10 µM | shares compounds with SENP1 inh | recombinant SENP1, CyPet-SUMO1-YPet FRET kinetic cleavage; in the data active = inhibition mostly above about 32%, no sharp cut-off; inactive = mostly below about 29%
Of the large screens only hits and unclear results are named; the others gave an inactive call (follow-up assays come after a bar, where shown). Sampled rows, rich in hits. Any-hit rate of the full collection: about 1.9%.

C[C@H](NC(=O)c1[nH]cnc1C(=O)Nc1ccc(Cl)cc1)c1ccccc1	none
Cc1cnc(C(=O)Nc2ccccc2-c2ccc(C)o2)cn1	SENP1 inh 39.6 | SENP1 conf inactive | SENP1 kinetic inactive
CC1CCC2(CCC(=O)N2CCCOC(=O)NC(C)(C)C)CC1 (configuration not stated)	none (no result: FAS TE block, SENP1 inh)
O=C1C=C(c2ccc(-c3ccccc3)cc2)C[C@@H](c2ccc(F)cc2)C1	none
Cc1cc(C)c2cc(C#N)c(SCC(=O)NCc3ccco3)nc2c1	SENP1 inh 41 | SENP1 conf inactive | SENP1 kinetic inactive
Cc1cc(C)n2c(Nc3c(C)cccc3C)c(-c3cccnc3)nc2n1	SENP1 inh 64 | SENP1 conf 39 | SENP1 kinetic inactive
CC(C)[C@H]1COc2c3ccccc3nn21	none (no result: FAS TE block, SENP1 inh)
CN(C)C(=O)CSc1ccc(S(=O)(=O)N2CCCC2)cn1	SENP1 inh 39 | SENP1 conf 44 | SENP1 kinetic 42
CCCNc1nc2ccccc2n2c(C)nnc12	SENP1 inh 31 | SENP1 conf inactive | SENP1 kinetic inactive
CN1C(=O)/C(=C\c2ccc(OC(=O)c3ccco3)cc2)SC1=S	SENP1 inh 44 | SENP1 conf inactive | SENP1 kinetic inactive
COC(=O)[C@]12C[C@H](CC(=O)N3CCCC3)C(=O)N(CCC3=CCCCC3)C1=C[C@H](C(C)C)O[C@@H]2C1CC1	none (no result: FAS TE block, SENP1 inh)
CCc1cccc(C)c1NC(=O)COC(=O)C1CCN(S(=O)(=O)c2ccccc2)CC1	none
COC(=O)C1CN(Cc2ccccc2)CCS(=O)(=O)N1Cc1cn(Cc2ccccc2)nn1 (configuration not stated)	none (no result: FAS TE block, SENP1 inh)
COC(=O)[C@]12C[C@H](CC(=O)N3CCOCC3)C(=O)N(Cc3ccco3)C1=C[C@H](C(C)(C)C)O[C@@H]2C	none (no result: FAS TE block, SENP1 inh)
COc1ccc(C(=O)C(C)[n+]2ccc(C)c3ccccc32)cc1[N+](=O)[O-] (configuration not stated)	SENP1 inh 78 | SENP1 conf inactive | SENP1 kinetic inactive
Cc1c(-n2cc(C(=O)c3cc(Cl)ccc3O)cc(C#N)c2=O)c(=O)n(-c2ccccc2)n1C	SENP1 inh 61.0 (no result: ADAM10 inh, ADAM17 inh) | SENP1 conf 53.2 | SENP1 kinetic 40.5
COc1ccc(NS(=O)(=O)c2ccc(-n3nnc4ccccc43)c([N+](=O)[O-])c2)cc1	none
CC(C)C(=O)Nc1nnc(COc2ccc(Cl)cc2)s1	SENP1 inh 45.7 | SENP1 conf inactive | SENP1 kinetic inactive
O=C1CC[C@@H]2C[C@@]3(C[C@@H]4CCN1[C@H]24)Nc1cc([N+](=O)[O-])ccc1NC3=NCc1ccccc1	SENP1 inh 54.8 | SENP1 conf 42.1 | SENP1 kinetic inactive
O=C(C[n+]1cc(Br)cc2ccccc21)c1ccc(Cl)cc1	SENP1 inh 44.0 | SENP1 conf inactive | SENP1 kinetic inactive
O=C(C[n+]1cc(Br)cc2ccccc21)c1ccc(Br)cc1	SENP1 inh 52.1 | SENP1 conf inactive | SENP1 kinetic inactive
O=C1C=Cc2ccccc2/C1=C/c1[nH]c(=O)[nH]c1O	SENP1 inh 60 | SENP1 conf 104 | SENP1 kinetic 76
O/N=C/c1cc(Br)ccc1OCc1ccc(F)cc1	none
Cc1ccc(-c2nc(N/N=C/c3cccc([N+](=O)[O-])c3)c3ccccc3n2)cc1	SENP1 inh 31 | SENP1 conf inactive | SENP1 kinetic inactive
Fc1ccc(-c2cc(-c3nnc4sc(-c5cccs5)nn34)[nH]n2)cc1	none (no result: FAS TE block, SENP1 inh)
Cn1c(COc2ccccc2)nnc1SCC(=O)Nc1ccccc1-c1ccccc1	none (no result: FAS TE block, SENP1 inh)
COCC(C)n1c(SCC(=O)Nc2cc(C)on2)nc2ccccc2c1=O (configuration not stated)	none
COC(=O)[C@]12C[C@H](CC(=O)N3CCCC3)C(=O)N(CCc3ccc(OC)c(OC)c3)C1=C[C@H](COCc1ccccc1)O[C@@H]2C	none (no result: FAS TE block, SENP1 inh)
CCN(CC(=O)Nc1ccc(NC(C)=O)cc1)C(=O)CSc1ncnc2sc(C)c(C)c12	SENP1 inh 41.2 | SENP1 conf 89.0 | SENP1 kinetic 68.3
CCC(=O)Nc1cccc(C2=NOC3(C2)C[C@@H](C(N)=O)N(C(=O)c2ccccc2C(=O)c2ccccc2)C3)c1 (some centres not stated)	none
O=C(OCc1cn(Cc2cccc(Cl)c2)nn1)N1CCCC1	none (no result: FAS TE block, SENP1 inh)
Clc1ccccc1N=Nc1ccccn1	SENP1 inh 58 | SENP1 conf inactive | SENP1 kinetic inactive
CC(=O)Nc1cc(-c2ccc(N3CCN(C)CC3)cc2)cn2c(-c3ccc(F)c(Cl)c3)cnc12	SENP1 inh 42 | SENP1 conf inactive | SENP1 kinetic inactive
O=C(CSc1n[nH]c(=O)n1C1CC1)Nc1ccc(F)c(Cl)c1	SENP1 inh 44.0 | SENP1 conf inactive | SENP1 kinetic inactive
CC(C)c1ccc2nc3sc(C(=O)N4CCc5ccccc5C4)c(N)c3cc2c1	SENP1 inh 61.4 | SENP1 conf 81.5 | SENP1 kinetic 51.0
C=CC[C@@H](CC(=O)NCCO)C(=O)N[C@@H](COC(=O)[C@@H](CC=C)Cc1ccc(F)cc1)Cc1c[nH]c2ccccc12	none
CC1CCc2c(sc3ncnc(SCC(=O)N(C)C4CCS(=O)(=O)C4)c23)C1 (configuration not stated)	SENP1 inh 32 | SENP1 conf inactive | SENP1 kinetic inactive
CCOC(=O)C1=NOC(C(=O)NCc2ccccc2)(C(=O)c2ccc(OC)cc2)C1 (configuration not stated)	none (no result: FAS TE block, SENP1 inh)
CC(C)c1ccc(NC(=O)C(c2ccc3c(c2)OCO3)N2CCCCC2)cc1 (configuration not stated)	none
N#CC1=C(N2CCCCC2)c2cc3c(n2C1=O)CCCC3	SENP1 inh 51.1 | SENP1 conf inactive | SENP1 kinetic inactive
Brc1ccccc1/C=N/Nc1ccccn1	SENP1 inh 44 | SENP1 conf inactive | SENP1 kinetic inactive
Cc1cc(C)n2c(NC3CCCC3)c(-c3cccnc3)nc2n1	SENP1 inh 32 | SENP1 conf inactive | SENP1 kinetic inactive
O=C(NC(=S)Nc1ccccc1O)c1cncc(Br)c1	SENP1 inh 30 | SENP1 conf inactive | SENP1 kinetic inactive
C#CCN1CC(N(C)CCOC(=O)c2ccc(F)cc2)CS1(=O)=O (configuration not stated)	none (no result: FAS TE block, SENP1 inh)
O=c1[nH]ncc2c3ccccc3n(Cc3cccc(Cl)c3)c12	SENP1 inh 86 | SENP1 conf 106 | SENP1 kinetic 62
Cc1cccc(NC(=O)OC2CC3CC2[C@H]2CCCCN2C3)c1 (some centres not stated)	none (no result: FAS TE block, SENP1 inh)
Cc1ccc(-c2cc(-c3nnc(SCC(=O)N4c5ccccc5Sc5ccccc54)n3N)[nH]n2)cc1	none (no result: FAS TE block, SENP1 inh)
COC(=O)C1CCCN(C(=O)C2CCN(S(=O)(=O)c3cccs3)CC2)C1 (configuration not stated)	none (no result: FAS TE block, SENP1 inh)
Cc1[nH]c2ccccc2c1/C=N/Nc1nc(Nc2ccc(F)cc2)nc(N2CCOCC2)n1	none
Cc1ccc(S(=O)(=O)Nc2ccc(C(=O)Nc3ccncc3)cc2)cc1	none
CCC(C(=O)Nc1ccccc1N1CCCC1)c1cccc(OC)c1 (configuration not stated)	none (no result: FAS TE block, SENP1 inh)
COC(=O)/C=C1\S/C(=N/NC(=O)c2ccc(OC)cc2)NC1=O	SENP1 inh 53.9 | SENP1 conf inactive | SENP1 kinetic inactive
O=C1CC(c2ccccc2)Cc2nc3nc(C(F)(F)F)nn3cc21 (configuration not stated)	SENP1 inh 63 | SENP1 conf inactive | SENP1 kinetic inactive
